One block for each compound: values may come before it. Active and inactive are the calls of the source. No cut-off for these calls is given here.
Columns and labels:
[1] = target: T1, G-protein coupled receptor Mth (Drosophila melanogaster, UniProt O97148); test: Binding affinity to Drosophila melanogaster Mth ectodomain
T1 sequence (O97148 whole entry): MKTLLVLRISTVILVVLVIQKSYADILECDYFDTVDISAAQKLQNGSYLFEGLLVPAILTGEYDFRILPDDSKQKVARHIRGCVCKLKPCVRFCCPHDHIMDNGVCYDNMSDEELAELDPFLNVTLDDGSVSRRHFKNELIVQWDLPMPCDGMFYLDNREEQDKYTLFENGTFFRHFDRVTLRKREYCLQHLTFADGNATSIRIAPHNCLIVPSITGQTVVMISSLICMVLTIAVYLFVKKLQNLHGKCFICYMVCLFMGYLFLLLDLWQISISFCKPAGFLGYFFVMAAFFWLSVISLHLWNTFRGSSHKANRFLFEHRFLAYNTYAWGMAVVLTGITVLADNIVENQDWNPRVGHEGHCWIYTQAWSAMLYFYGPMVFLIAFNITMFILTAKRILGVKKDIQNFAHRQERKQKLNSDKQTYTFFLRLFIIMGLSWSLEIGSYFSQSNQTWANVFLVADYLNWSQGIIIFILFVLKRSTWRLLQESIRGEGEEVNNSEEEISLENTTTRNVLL
In short: (§1)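 Mth ectodomain (His6-tagged, C-terminal biotinylation tag, expressed in baculovirus-infected High 5 cells, biotinylated with BirA) immobilized at ~500 RU. Peptide was injected at the indicated concentrations, 45 μl per injection. Sensorgrams were double-referenced against a negative control flow cell and averaged buffer blanks. Kinetic parameters came from a global fit to a 1:1 bimolecular interaction model.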

[2] = target: T1, G-protein coupled receptor Mth; test: Inhibition of Drosophila melanogaster Mth […] transfected into human HEK cells assessed as inhibition of N-Stunted-induced Mth signaling; assay type: cell-based, HEK293
In short: (§2)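 HEK 293 cells stably expressing Mth-B were plated on Matrigel and loaded with 4 μM Fluo-4 (45 min at room temperature, then 15 min at 37 °C) in HEPES pH 7.5 HBSS buffer with BSA and 2.5 mM probenecid. After baseline readings, antagonist was added, followed by agonist peptide. Calcium fluorescence (ex 494/em 520 nm) was read for ~5 min. Values were background-subtracted and fitted to sigmoidal curves.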

[3] = target: T2, G-protein coupled receptor Mth (Drosophila melanogaster) (UniProt O97148); test: Inhibition of Drosophila melanogaster Mth […] transfected into human HEK cells assessed as inhibition of N-Stunted-induced Mth signaling up to 10 uM; assay type: cell-based; settings: HEK293; in short: as §2
T2 sequence (whole entry): T1 sequence (O97148 whole entry)

[4] = target: T2, G-protein coupled receptor Mth (Drosophila melanogaster); test: Binding affinity to Drosophila melanogaster Mth ectodomain transfected in CHO cells up to 5 uM by SPR
Drosophila melanogaster [5] = test: Displacement of radiolabeled full-length R8-01 mRNA from Drosophila melanogaster Mth ectodomain up to 150 uM
In short: (§3)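 35S-methionine-labelled RNA-peptide fusions were RNase-treated and bound to Mth ectodomain immobilized on NeutrAvidin-agarose (~1 mg Mth per ml matrix). For competition, unlabelled peptide at various concentrations was included in the binding buffer during the initial binding step.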

Drosophila melanogaster [6] = test: Displacement of radiolabeled full-length R8-01 mRNA from Drosophila melanogaster Mth ectodomain at 10 uM; in short: as §3
Drosophila melanogaster [7] = test: Displacement of radiolabeled 30-mer synthetic peptide mRNA from Drosophila melanogaster Mth ectodomain at 30 uM; in short: as §3
Drosophila melanogaster [8] = test: Increase in maximal life span of Drosophila melanogaster GAL-4/UAS--[…] transgene insertion line 41.6 at 25 degC; assay type: functional
In short: (§4)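 da-GAL4-driven UAS–R8-12 insertion line 41.6 male adults were maintained at 25 °C and followed by survival curves. Mean and maximal adult lifespans are the average of two independent trials, with about 90 to 120 flies per curve.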

Drosophila melanogaster [9] = test: Increase in life span of Drosophila melanogaster GAL-4/UAS--[…] transgene insertion line 41.2 at 29 degC; assay type: functional
Drosophila melanogaster [10] = test: Increase in life span of Drosophila melanogaster GAL-4/UAS--[…] transgene insertion line 11.1 at 29 degC; assay type: functional
[11] = Binding affinity to G-protein coupled receptor MthW12S mutant of Drosophila melanogaster 300 nM by fluorescence microscopy
In short: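 Intrinsic Trp fluorescence with excitation at 295 nm. 300 nM peptide was titrated with Trp-less Mth W120S ectodomain, emission read at 345 nm, in 10 mM KH2PO4 pH 7.2, 150 mM NaCl. Complexes were mixed for 5 min in a stirred cell before reading. KD came from the titration.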

Drosophila melanogaster [12] = test: Increase in mean life span of Drosophila melanogaster GAL4/UAS--[…] transgene insertion line 41.6 at 29 degC; assay type: functional
[13] = target: T2, G-protein coupled receptor Mth (Drosophila melanogaster); test: Binding affinity to Drosophila melanogaster full-length Mth-GFP transfected into CHO cells at 150 nM by fluorescence microscopy
Drosophila melanogaster [14] = test: Increase in mean life span of Drosophila melanogaster GAL-4/UAS--[…] transgene insertion line 41.6 at 25 degC; assay type: functional; in short: as §4
Drosophila melanogaster [15] = test: Increase in maximal life span of Drosophila melanogaster GAL4/UAS--[…] transgene insertion line 41.6 at 29 degC; assay type: functional
[16] = target: T2, G-protein coupled receptor Mth (Drosophila melanogaster); test: Binding affinity to Drosophila melanogaster Mth ectodomain at 900 nM measured by SPR; in short: as §1
[17] = target: T2, G-protein coupled receptor Mth (Drosophila melanogaster); test: Binding affinity to Drosophila melanogaster Mth ectodomain at 100 nM measured by SPR; in short: as §1
[18] = target: T2, G-protein coupled receptor Mth (Drosophila melanogaster); test: Binding affinity to Drosophila melanogaster Mth ectodomain at 1500 nM measured by SPR; in short: as §1
[19] = target: T2, G-protein coupled receptor Mth (Drosophila melanogaster); test: Binding affinity to Drosophila melanogaster Mth ectodomain at 300 nM measured by SPR; in short: as §1
Drosophila melanogaster [20] = test: Displacement of radiolabeled full-length R8-04 mRNA from Drosophila melanogaster Mth ectodomain at 10 uM; in short: as §3

- Kd [1]: 0.018 µM
- IC50 [2]: 0.115 µM
Compound: CC[C@H](C)[C@H](NC(=O)[C@H](C)NC(=O)[C@H](CCCNC(=N)N)NC(=O)[C@H](CCC(N)=O)NC(=O)[C@@H](NC(=O)[C@H](Cc1c[nH]c2ccccc12)NC(=O)[C@@H](NC(=O)[C@H](C)NC(=O)[C@H](CCCNC(=N)N)NC(=O)[C@@H]1CCCN1C(=O)[C@H](C)N)C(C)C)[C@@H](C)CC)C(=O)N[C@@H](CCC(N)=O)C(=O)N[C@@H](C)C(=O)N[C@@H](CCSC)C(=O)N[C@@H](Cc1ccccc1)C(=O)N[C@@H](CCCNC(=N)N)C(=O)N[C@@H](CC(C)C)C(=O)N[C@@H](C)C(=O)N[C@@H](CO)C(=O)N[C@@H](CCCNC(=N)N)C(=O)N[C@@H](CCC(N)=O)C(=O)N[C@@H](CCC(=O)O)C(=O)N[C@@H](CO)C(=O)N[C@@H](CCCCN)C(=O)N[C@@H](C)C(=O)N[C@@H](Cc1ccccc1)C(=O)N[C@@H](CC(N)=O)C(=O)O

- inhibition [3]: inactive
Compound: CC[C@H](C)[C@H](NC(=O)[C@H](C)NC(=O)[C@H](CCCNC(=N)N)NC(=O)[C@H](CCC(N)=O)NC(=O)[C@@H](NC(=O)[C@H](Cc1c[nH]c2ccccc12)NC(=O)[C@@H](NC(=O)[C@H](C)NC(=O)[C@H](CCCNC(=N)N)NC(=O)[C@@H]1CCCN1C(=O)[C@@H](C)N)C(C)C)[C@@H](C)CC)C(=O)N[C@@H](CCC(N)=O)C(=O)N[C@@H](C)C(=O)N[C@@H](CCSC)C(=O)N[C@@H](Cc1ccccc1)C(=O)N[C@@H](CCCNC(=N)N)C(=O)N[C@@H](CC(C)C)C(=O)N[C@@H](C)C(=O)N[C@@H](CO)C(=O)N[C@@H](CCCNC(=N)N)C(=O)N[C@@H](CCC(N)=O)C(=O)N[C@@H](CCC(=O)O)C(=O)N[C@@H](CO)C(=O)N[C@@H](CCCCN)C(=O)N[C@@H](C)C(=O)N[C@@H](Cc1ccccc1)C(=O)N[C@@H](CC(N)=O)C(=O)O

- Kd [1]: < 0.03 µM
Compound: H-GDDMYRIREFLANYRPIWVMRSNLAQL-OH

- Activity [4]: inactive
Compound: H-MAPRAVAIQRAIQAMFRLAGY-OH

- Activity [4]: inactive
Compound: H-MAPRAVWIQAAIQAMFRLA-OH

- Activity (Drosophila melanogaster [5]): inactive
- Kd [1]: 0.031 µM
- Activity (Drosophila melanogaster [6]): 96%
- Activity (Drosophila melanogaster [7]): 79%
Compound: H-NVSWGSFPSSWLQRYYLAKRREADVTL-OH

Compound: H-RLVWIVRSRHFGPRLRMALLGSDRKMW-OH
- Activity (Drosophila melanogaster [8]): 36%
- Activity (Drosophila melanogaster [9]): 31%
- Activity (Drosophila melanogaster [10]): 40%
- Kd [11]: 0.015 µM
- Activity (Drosophila melanogaster [12]): 38%
- inhibition [3]: inactive
- Activity [13]: Active
- Kd [1]: 0.018 µM
- Activity (Drosophila melanogaster [14]): 49%
- Activity (Drosophila melanogaster [15]): 26%
- IC50 [2]: 0.045 µM

- Kd [1]: < 0.03 µM
Compound: H-RYVWYLRTKHRRSLRLRSACARGSSA-OH

- Activity [16]: Active
- Activity [17]: Active
- Kd [1]: 0.326 µM
- Activity [18]: Active
- Activity [19]: Active
- Activity (Drosophila melanogaster [20]): 94%
Compound: H-VRIGYTSKPGGMNPGNSYTMSIIRMLI-OH
